Source: ChEMBL document CHEMBL1800034, “A synthetic 7,8-dihydroxyflavone derivative promotes neurogenesis and exhibits potent antidepressant effect” (J Med Chem, 2010)
Activity calls are given as the source filed them. No cut-off for these calls is given here.

What was measured:
[1] = target: BDNF/NT-3 growth factors receptor (Rattus norvegicus) (UniProt Q63604); test: Agonist activity at TrkB in E17 rat primary cortical neurons at 500 nM after 30 to 180 mins by immunoblotting; format: functional, cell-based; details: Cerebral cortex neuron
Chain of BDNF/NT-3 growth factors receptor (Rattus norvegicus) (Q63604 whole entry): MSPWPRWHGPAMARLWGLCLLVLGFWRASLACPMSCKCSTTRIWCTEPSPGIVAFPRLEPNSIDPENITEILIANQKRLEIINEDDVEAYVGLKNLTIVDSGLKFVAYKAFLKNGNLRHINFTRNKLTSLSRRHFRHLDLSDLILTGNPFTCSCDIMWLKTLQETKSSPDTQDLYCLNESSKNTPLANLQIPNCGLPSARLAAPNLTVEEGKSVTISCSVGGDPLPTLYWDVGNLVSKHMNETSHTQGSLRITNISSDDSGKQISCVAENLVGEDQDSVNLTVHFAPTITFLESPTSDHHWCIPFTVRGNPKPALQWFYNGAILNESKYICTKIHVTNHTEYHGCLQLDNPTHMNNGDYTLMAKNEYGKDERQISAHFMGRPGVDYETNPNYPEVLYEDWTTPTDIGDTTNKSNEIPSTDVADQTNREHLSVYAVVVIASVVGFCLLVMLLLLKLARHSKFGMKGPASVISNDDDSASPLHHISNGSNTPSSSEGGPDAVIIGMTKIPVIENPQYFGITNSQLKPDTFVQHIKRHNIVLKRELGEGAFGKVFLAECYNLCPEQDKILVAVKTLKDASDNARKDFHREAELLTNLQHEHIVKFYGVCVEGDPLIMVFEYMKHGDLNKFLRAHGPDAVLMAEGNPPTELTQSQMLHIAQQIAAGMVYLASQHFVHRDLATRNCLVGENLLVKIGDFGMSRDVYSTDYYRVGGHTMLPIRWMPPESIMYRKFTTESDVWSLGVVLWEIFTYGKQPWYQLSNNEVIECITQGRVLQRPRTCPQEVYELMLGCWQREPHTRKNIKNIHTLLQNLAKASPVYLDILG
Procedure, shortened: (§1)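 Rat primary cortical neurons were exposed to 500 nM compound for various times between 5 and 180 min. Lysates were immunoblotted for TrkB, Akt and MAPK phosphorylation.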

Mus musculus [2] = test: Toxicity in C57BL/6J mouse assessed as pathological changes in hippocampus at 5 mg/kg, po for 3 weeks; format: organism-based; set-up: dose 5 mg/kg, route oral; details: in vivo, 504 h
Procedure, shortened: (§2)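 Mice were dosed orally at 5 mg/kg for 3 weeks, with saline-treated controls. Major organs were examined for pathological changes, and a complete blood count was done.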

[3] = target: BDNF/NT-3 growth factors receptor (Rattus norvegicus) (UniProt Q63604); test: Agonist activity at TrkB in E17 rat primary rat cortical neurons assessed as AKT phosphorylation at Ser 473 at 500 nM after 15 mins by ELISA; format: functional
Mus musculus [4] = test: Agonist activity at TrkB in C57BL/6J mouse brain assessed as TrkB 706 phosphorylation at 1 mg/kg, po at 1 hr by immunoblotting; format: functional, organism-based; set-up: dose 1 mg/kg
Procedure, shortened: (§3)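 C57BL/6J mice got a single oral dose of 1 mg/kg. Brains were collected at several time points, about 1 to 16 h after dosing. Lysates were immunoblotted for TrkB phosphorylation and for downstream Akt and MAPK phosphorylation.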

Mus musculus [5] = test: Agonist activity at TrkB in C57BL/6J mouse brain assessed as AKT phosphorylation at 1 mg/kg, po after 1 to 16 hrs by immunoblotting; format: functional, organism-based; set-up: dose 1 mg/kg; procedure, shortened: as §3
Mus musculus [6] = test: Agonist activity at TrkB in C57BL/6J mouse brain assessed as MAPK phosphorylation at 1 mg/kg, po after 1 to 16 hrs by immunoblotting; format: functional, organism-based; set-up: dose 1 mg/kg; procedure, shortened: as §3
Mus musculus [7] = test: Antidepressant activity in C57BL/6J mouse assessed as decrease in immobility at 5 mg/kg, po administered for 21 days measured last 4 mins of total 6 mins observation time by forced swim test; format: functional, organism-based; set-up: dose 5 mg/kg
Procedure, shortened: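 Male C57BL/6J mice, 2–3 months old, were gavaged with saline or compound at 5 mg/kg for 21 days. Mice were acclimated to the test room for 2 days. There was no pre-swim. Each mouse swam for 6 min in a 16 cm cylinder of water 14 cm deep at 24 °C. Immobility was scored blind over the last 4 min; mean ± SEM, ANOVA.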

Mus musculus [8] = test: Agonist activity at TrkA in C57BL/6J mouse brain lysate assessed as TrkA phosphorylation at Y794 at 5 mg/kg, po administered for 21 days by immunoblotting; format: functional, organism-based; set-up: dose 5 mg/kg
Procedure, shortened: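 Adult male C57BL/6J mice, 8 per group, dosed orally by gavage once daily for 21 days; saline was the vehicle. Brain lysates were immunoblotted with anti-p-TrkA 794 and anti-p-TrkB 817.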

[9] = target: BDNF/NT-3 growth factors receptor (Rattus norvegicus) (UniProt Q63604); test: Agonist activity at TrkB in E17 rat primary rat cortical neurons assessed as AKT phosphorylation at Ser 473 at 10 nM after 15 mins by titration assay; format: functional
Procedure, shortened: (§4)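 Primary cortical neurons were incubated with graded concentrations, starting at 10 nM, for 15 min. Phospho-Akt Ser473 was measured by sandwich ELISA on 20 µg of lysate. Data come from 2 replicated experiment sets, given as mean ± SEM. Comparisons used one-way ANOVA against control and Student's t-test between compounds.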

Mus musculus [10] = test: Toxicity in C57BL/6J mouse assessed as pathological changes in intestine at 5 mg/kg, po for 3 weeks; format: organism-based; set-up: dose 5 mg/kg, route oral; details: in vivo, 504 h; procedure, shortened: as §2
[11] = target: BDNF/NT-3 growth factors receptor (Rattus norvegicus) (UniProt Q63604); test: Agonist activity at TrkB in E17 rat primary rat cortical neurons assessed as AKT phosphorylation at Ser 473 at 10 to 50 nM after 15 mins by titration assay; format: functional; procedure, shortened: as §4
Mus musculus [12] = test: Toxicity in C57BL/6J mouse assessed as pathological changes in heart at 5 mg/kg, po for 3 weeks; format: organism-based; set-up: dose 5 mg/kg, route oral; details: in vivo, 504 h; procedure, shortened: as §2
Mus musculus [13] = test: Toxicity in C57BL/6J mouse assessed as pathological changes in lungs at 5 mg/kg, po for 3 weeks; format: organism-based; set-up: dose 5 mg/kg, route oral; details: in vivo, 504 h; procedure, shortened: as §2
Mus musculus [14] = test: Toxicity in C57BL/6J mouse assessed as pathological changes in liver at 5 mg/kg, po for 3 weeks; format: organism-based; set-up: dose 5 mg/kg, route oral; details: in vivo, 504 h; procedure, shortened: as §2
Mus musculus [15] = test: Induction of neurogenesis in C57BL/6J mouse hippocampus dentate gyrus assessed as progenitor cell proliferation at 5 mg/kg, po administered for 21 days by DAPI and BrdU staining based fluorescence microscopy; format: functional, organism-based; set-up: dose 5 mg/kg
Procedure, shortened: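 Adult male C57BL/6J mice were gavaged at 5 mg/kg for 21 days and then given BrdU at 50 mg/kg i.p. Mice were perfused with 4% paraformaldehyde 2 h later. Paraffin sections had citrate antigen retrieval and 2 N HCl treatment, then were stained with anti-BrdU-FITC at 4 °C for 16 h and with DAPI. BrdU-positive cells in the dentate gyrus were counted by fluorescence microscopy.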

[16] = target: BDNF/NT-3 growth factors receptor (Rattus norvegicus) (UniProt Q63604); test: Agonist activity at TrkB in E17 rat primary cortical neurons at 500 nM after 5 mins by immunoblotting; format: functional, cell-based; details: Cerebral cortex neuron; procedure, shortened: as §1
[17] = target: BDNF/NT-3 growth factors receptor (Rattus norvegicus) (UniProt Q63604); test: Agonist activity at TrkB in E17 rat primary rat cortical neurons assessed as AKT phosphorylation at Ser 473 after 15 mins by titration assay; format: functional; procedure, shortened: as §4
[18] = target: BDNF/NT-3 growth factors receptor (Rattus norvegicus) (UniProt Q63604); test: Agonist activity at TrkB in E17 rat primary cortical neurons assessed as MAPK phosphorylation at 500 nM by ELISA; details: Cerebral cortex neuron
HEK293 = test: Cytotoxicity against human HEK293 cells assessed as cell death at 50 to 50000 nM after 24 hrs by LDH assay; format: cell-based; details: hek293, 24 h, 50 µM
[19] = target: BDNF/NT-3 growth factors receptor (Rattus norvegicus) (UniProt Q63604); test: Agonist activity at TrkB in E16 rat embryonic cortical neurons assessed as inhibition of glutamate-induced caspase 3 activation at 50 to 500 nM after 30 mins followed by 16 hrs of 50 uM glutamate-challenge by ELISA; format: functional
Procedure, shortened: (§5)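 Cortical neurons from E16 rat embryos were pretreated with the indicated compound concentrations for 30 min. They were then challenged with 50 µM glutamate for 16 h. Active caspase-3 in the lysates was measured by ELISA.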

Mus musculus [20] = test: Toxicity in C57BL/6J mouse assessed as pathological changes in muscle at 5 mg/kg, po for 3 weeks; format: organism-based, Muscle tissue; set-up: dose 5 mg/kg, route oral; details: in vivo, 504 h; procedure, shortened: as §2
[21] = target: BDNF/NT-3 growth factors receptor (Rattus norvegicus) (UniProt Q63604); test: Agonist activity at TrkB in E16 rat embryonic cortical neurons assessed as inhibition of glutamate-induced caspase 3 activation at 10 nM after 30 mins followed by 16 hrs of 50 uM glutamate-challenge by ELISA; format: functional; procedure, shortened: as §5
Mus musculus [22] = test: Agonist activity at TrkB in C57BL/6J mouse brain assessed as AKT phosphorylation at Ser473 at 1 mg/kg, po after 1 to 16 hrs by immunoblotting; format: functional, organism-based; set-up: dose 1 mg/kg; procedure, shortened: as §3
Mus musculus [23] = test: Neuroprotective activity in TrkB F616A knock in mouse assessed as inhibition of kainic acid-induced caspase 3 activation in brain homogenates at 5 mg/kg, po administered 4 hrs prior to kainic acid challenge measured after 4 days by immunoblotting in presence of TrkB F616A inhibitor 1NMPP1; format: functional, organism-based; set-up: dose 5 mg/kg
Procedure, shortened: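 TrkB F616A knock-in mice, 2–3 months old, were given 1NMPP1 at 25 µM in drinking water one day beforehand. They were then gavaged with compound at 5 mg/kg, followed 4 h later by kainic acid at 20 mg/kg. Brains were taken 4 days later, homogenized and ultracentrifuged. 40 µg of supernatant was immunoblotted.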

Mus musculus [24] = test: Toxicity in C57BL/6J mouse assessed as pathological changes in brain cortex at 5 mg/kg, po for 3 weeks; format: organism-based; set-up: dose 5 mg/kg, route oral; details: in vivo, 504 h; procedure, shortened: as §2

Compound: CN(C)c1ccc(-c2cc(=O)c3ccc(O)c(O)c3o2)cc1
- Activity [1]: inactive
- Activity (Mus musculus [2]): Non-toxic
- Activity [3]: Active
- Activity (Mus musculus [4]): Active
- Activity (Mus musculus [5]): Active
- Activity (Mus musculus [6]): Active
- Activity (Mus musculus [7]): Active
- Activity (Mus musculus [8]): inactive
- Activity [9]: Active
- Activity (Mus musculus [10]): Non-toxic
- Activity [11]: Active
- Activity (Mus musculus [12]): Non-toxic
- Activity (Mus musculus [13]): Non-toxic
- Activity (Mus musculus [14]): Non-toxic
- Activity (Mus musculus [15]): Active
- Activity [16]: Active
- Activity [17]: Dose-dependent effect
- Activity [18]: Active
- Activity (HEK293): Non-toxic
- Activity [19]: Active
- Activity (Mus musculus [20]): Non-toxic
- inhibition [21]: Active
- Activity (Mus musculus [22]): Active
- inhibition (Mus musculus [23]): inactive
- Activity (Mus musculus [24]): Non-toxic
